Assay results gathered from unrelated publications.
Protocols differ between the studies behind these lines.
Cell line: HCT-116
Observed: cell growth or viability

SMILES	method	time	IC50
O=C(NC(=S)NCCNC(=S)NC(=O)c1ccc2ccccc2c1)c1ccc2ccccc2c1		48 h	1.31 µM
CC(=O)OCCOC(=O)[C@]1(C)CC[C@]2(C)CC[C@]3(C)C4=CC=C5C(=CC(=O)C(O)=C5C)[C@]4(C)CC[C@@]3(C)[C@@H]2C1	MTT	48 h	0.47 µM
O=C(Nc1nnc(-c2cc3ccccc3[nH]2)s1)c1cc2c([nH]c3ccccc32)c(-c2ccccc2)n1	MTT	72 h	5.12 µM
CC1=C(O)C(=O)C=C2C1=CC=C1[C@@]2(C)CC[C@@]2(C)[C@@H]3C[C@](C)(C(=O)OCCCCCCO)CC[C@]3(C)CC[C@]12C	MTT	48 h	0.53 µM
O=c1c(O)c(-c2ccc(O)c(O)c2)oc2cc(O)cc(O)c12	WST-1	48 h	9.1 µM
Clc1ccc(C[n+]2cn(CCc3ccccc3)c3ccccc32)cc1	MTT	72 h	18.4 µM
CCOC(=O)/C=C1\S/C(=N\C(=O)c2ccc3ccccc3c2)N(C2CCCCC2)C1=O		48 h	11.4 µM
Cc1c(NC(=O)c2ccc(C(C)(C)C)cc2)cccc1-c1cn(C)c(=O)c(Nc2ccc(C(=O)N3CCOCC3)cc2)n1			> 10 µM
COc1cc([C@@H]2c3cc4c(cc3[C@@H](O[C@@H]3O[C@@H]5CO[C@@H](C)O[C@H]5[C@H](O)[C@H]3O)[C@H]3COC(=O)[C@H]23)OCO4)cc(OC)c1O	MTS	24 h	29.6 µM
O=c1[nH]cc(F)c(=O)[nH]1	WST-1	48 h	9.5 µM
O=C(NC(=S)NCc1ccccc1)c1ccc2ccccc2c1		48 h	4.55 µM
COc1ccc(O)c(/C=N/c2nc(SC)nn2-c2ccc(C(=O)O)cc2)c1	MTT		55.3 µM
CC(=O)SCc1cc(=O)oc2ccc(O)cc12	MTT	36 h	> 20 µM
COc1ccnc(COc2ccc(NC(=O)Nc3ccc(Cl)c(C(F)(F)F)c3)cc2)c1OC	MTT	72 h	18.1 µM
CC[C@H](C)C(=O)O[C@H]1C[C@@H](C)C=C2C=C[C@H](C)[C@H](CC[C@@H]3C[C@@H](O)CC(=O)O3)[C@H]21	SRB	72 h	6.79 µg/mL
CCNC(=S)NC(=O)c1ccc2ccccc2c1		48 h	4.14 µM
COc1ccc2oc(=O)cc(CCl)c2c1	MTT	36 h	> 20 µM
CCCCCCCCCCONC(N)=O	imaging		> 600 µM
COc1cc(Nc2nccc(-c3cnn4nc(OC)ccc34)n2)cc(C(F)(F)F)c1	ATP luminescence		0.55 µM
Cc1ccc([P+](CCCCCCCCCCONC(N)=O)(c2ccc(C)cc2)c2ccc(C)cc2)cc1	imaging		3.7 µM
Cc1ccc(O)c(/C=N/c2nc(Oc3ccccc3)nn2-c2ccc(C(=O)O)cc2)c1	MTT		74 µM
O=c1cc(CCl)c2c(O)cc(O)cc2o1	MTT	36 h	> 20 µM
CC1=C(O)C(=O)C=C2C1=CC=C1[C@@]2(C)CC[C@@]2(C)[C@@H]3C[C@](C)(C(=O)OCCCOc4ccccc4)CC[C@]3(C)CC[C@]12C	MTT	48 h	1.34 µM
COc1c(C)cnc(COc2ccc(NC(=O)Nc3cccc(C(F)(F)F)c3)cc2)c1C	MTT	72 h	12.5 µM

SMILES	method	time	IC50
COc1cc(CNC(=O)CCCC/C=C/C(C)C)ccc1OCc1cn(-c2ccc(C#N)cc2)nn1	SRB		10.5 µM
O=C(Nc1nnc(-c2cc3ccccc3[nH]2)s1)c1cc2c([nH]c3ccccc32)c(-c2ccc(F)cc2)n1	MTT	72 h	6.22 µM
Cc1c(OCC(F)(F)F)ccnc1COc1ccc(NC(=O)Nc2cc(F)cc(F)c2)cc1	MTT	72 h	52 µM
O=C(Nc1nnnn1C1CCCCC1)c1ccc2ccccc2c1		48 h	3.06 µM
COc1c(C)cnc(COc2ccc(NC(=O)Nc3cc(F)cc(F)c3)cc2)c1C	MTT	72 h	10.8 µM
O=C(NC(=S)NCCCNC(=S)NC(=O)c1ccc2ccccc2c1)c1ccc2ccccc2c1		48 h	1.23 µM
CC[C@]1(O)C[C@H]2CN(CCc3c([nH]c4ccccc34)[C@@](C(=O)OC)(c3cc4c(cc3OC)N(C=O)[C@H]3[C@@](O)(C(=O)OC)[C@H](OC(C)=O)[C@]5(CC)C=CCN6CC[C@]43[C@@H]65)C2)C1	fluorescence	72 h	0.0017 µM
O=c1cc(CCl)c2ccc(O)cc2o1	MTT	36 h	8.47 µM
O=C(O)c1ccc(-n2nc(Oc3ccccc3)nc2/N=C/c2cc([N+](=O)[O-])ccc2O)cc1	MTT		62.8 µM
O=c1cc(-c2ccc(O)c(O)c2)oc2cc(O)cc(O)c12	WST-1	48 h	11.1 µM
COCCCOc1ccnc(COc2ccc(NC(=O)Nc3ccc(OC)cc3)cc2)c1C	MTT	72 h	12.7 µM
Cn1c(-c2nnc(NC(=O)c3cc4c([nH]c5ccccc54)c(-c4ccc(F)cc4)n3)s2)cc2ccccc21	MTT	72 h	14.3 µM
CSc1nc(/N=C/c2cc(C)ccc2O)n(-c2ccc(C(=O)O)cc2)n1	MTT		43.9 µM
COc1cc(OC)c(/C=C/S(=O)(=O)Nc2ccc(OC)c(N)c2)c(OC)c1	trypan blue	96 h	0.004 µM
COc1ccc(NC(=O)Nc2ccc(OCc3nccc(OCC(F)(F)F)c3C)cc2)cc1	MTT	72 h	19.2 µM
COc1ccc(O)c(/C=N/c2nc(Oc3ccccc3)nn2-c2ccc(C(=O)O)cc2)c1	MTT		58.5 µM
COCCCOc1ccnc(COc2ccc(NC(=O)Nc3cc(F)cc(F)c3)cc2)c1C	MTT	72 h	56.6 µM
COc1cccc2c1C(=O)c1c(O)c3c(c(O)c1C2=O)C[C@@](O)(C(=O)CO)C[C@@H]3O[C@H]1C[C@H](N)[C@H](O)[C@H](C)O1	SRB		57.8 µM
O=C(/N=C1\SCC(=O)N1C1CCCCC1)c1ccc2ccccc2c1		48 h	9.12 µM
Cc1c(OCC(F)(F)F)ccnc1COc1ccc(NC(=O)Nc2ccc(Cl)cc2)cc1	MTT	72 h	3.9 µM
CCn1c(-c2nnc(NC(=O)c3cc4c([nH]c5ccccc54)c(-c4ccc(OC)cc4)n3)s2)cc2ccccc21	MTT	72 h	19.9 µM
CC(=O)SCc1cc(=O)oc2cc(O)ccc12	MTT	36 h	> 20 µM
Cc1cc(C)n(-c2nc(Nc3ccc(Cl)cc3)nc(-n3nc(C)cc3C)n2)n1	MTT	72 h	11 µM
